In ChEMBL document CHEMBL4613273, “Discovery of Aryl Formyl Piperidine Derivatives as Potent, Reversible, and Selective Monoacylglycerol Lipase Inhibitors” (J Med Chem, 2020):
Calls of active or inactive are those of the source. The calls are words filed in the database; no cut-off is given here.

Assays:
[1] = target: T1, Monoglyceride lipase (Homo sapiens) (UniProt Q99685); assay: Reversible inhibition of human recombinant MAGL at 1 uM pre-incubated for 5 mins before MAGL substrate 4-NPA addition followed by 10 fold dilution and measured after 10 mins
T1 sequence (whole entry): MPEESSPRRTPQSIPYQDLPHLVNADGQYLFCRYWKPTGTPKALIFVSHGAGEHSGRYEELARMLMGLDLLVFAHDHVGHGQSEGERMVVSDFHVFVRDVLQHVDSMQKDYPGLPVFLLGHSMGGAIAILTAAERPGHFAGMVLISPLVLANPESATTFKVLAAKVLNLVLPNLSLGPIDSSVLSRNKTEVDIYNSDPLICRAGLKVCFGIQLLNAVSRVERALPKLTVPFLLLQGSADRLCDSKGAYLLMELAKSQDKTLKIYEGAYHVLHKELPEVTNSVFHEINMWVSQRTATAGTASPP
Summary of the method: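 Human MAGL was preincubated with 1 μM inhibitor and then diluted 10-fold to a final 0.1 μM. Percent inhibition after dilution was compared with direct 1 μM and 0.1 μM samples to judge reversibility.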

Monoglyceride lipase = target: T2, Monoglyceride lipase (Homo sapiens, UniProt Q99685); assay: Inhibition of human recombinant MAGL pre-incubated for 5 mins before MAGL substrate addition and further incubated for 10 mins
T2 sequence (Q99685 whole entry): T1 sequence (whole entry)

Cannabinoid receptor 2 = Cannabinoid receptor 2 (Homo sapiens, UniProt P34972); assay: Inhibition of CB2 receptor (unknown origin) expressed in Flpin-CHO cells incubated for 10 mins by Eu-cAMP tracer based cAMP accumulation assay; format: functional, cell-based
Homo sapiens = species: Homo sapiens; assay: Selectivity index, ratio of IC50 for inhibition of human recombinant FAAH to IC50 for inhibition of human recombinant MAGL
[2] = Stability in mouse liver microsomes assessed as parent compound remaining level at 100 uM pre-incubated for 5 mins before NADPH addition and measured after 60 mins by UPLC-MS/MS analysis; format: ADME, Microsome; conditions: read-out: Stability
Summary of the method: (§1)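 Liver microsomes from human, mouse and rat were incubated with the compound. Remaining parent compound was followed at several time points up to 60 min and expressed as percent remaining.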

[3] = Stability in human liver microsomes assessed as parent compound remaining level at 100 uM pre-incubated for 5 mins before NADPH addition and measured after 60 mins by UPLC-MS/MS analysis; format: ADME, Microsome; conditions: read-out: Stability; summary of the method: as §1
[4] = Growth inhibition of mouse L929 cells at 20 uM incubated for 24 to 72 hrs relative to control; format: cell-based; conditions: read-out: GI
Summary of the method: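 Mouse fibroblast L929 cells were exposed to the compound, including 20 μM, for 24, 48 and 72 h. Growth inhibition was read against control, from 3 independent experiments.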

[5] = Half life in Sprague-Dawley rat plasma at 10 mg/kg, iv measured over 1 to 300 mins post dose by LC-MS/MS analysis; format: ADME, organism-based
[6] = Cmax in Sprague-Dawley rat plasma at 10 mg/kg, iv measured over 1 to 300 mins post dose by LC-MS/MS analysis; format: ADME, organism-based; design: dose 10 mg/kg, route intravenous
[7] = AUC (0 to infinity) in Sprague-Dawley rat plasma at 10 mg/kg, ig measured over 1 to 300 mins post dose by LC-MS/MS analysis; format: ADME, organism-based; design: dose 10 mg/kg, route […], time infinity; conditions: in vivo, po
[8] = Half life in Sprague-Dawley rat plasma at 10 mg/kg, ig measured over 1 to 300 mins post dose by LC-MS/MS analysis; format: ADME, organism-based; conditions: po
[9] = Bioavailability (0 to t) in Sprague-Dawley rat plasma at 10 mg/kg, ig measured over 1 to 300 mins post dose by LC-MS/MS analysis; format: ADME, organism-based; conditions: po
[10] = Protein binding in rat plasma at 20 to 500 ng/mL by ultracentrifugation assay; format: ADME, cell-free; conditions: read-out: PPB (converted)
Summary of the method: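 Binding to rat plasma proteins was measured by ultracentrifugation across 20–500 ng/mL of compound.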

Mus musculus [11] = assay: Antidepressant activity in ICR mouse model of reserpine-induced depression assessed as reduction in awakening at 4 to 16 mg/kg, sc for 6 days followed by reserpine injection 2 hrs after last compound dose and measured after 2 hrs; format: functional, organism-based
Summary of the method: (§2)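 In mice, depression was induced with reserpine 4 mg/kg, and the compound was given s.c. at 4, 8 or 16 mg/kg. Controls received phosphate buffer alone. Awakening, finger contact, fear, head touch, autonomous movement, straight and eyelid closure were scored. Data are mean ± SD of 3 independent experiments.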

Mus musculus [12] = assay: Antidepressant activity in ICR mouse model of reserpine-induced depression assessed as reduction in finger contact at 4 to 16 mg/kg, sc for 6 days followed by reserpine injection 2 hrs after last compound dose and measured after 2 hrs; format: functional, organism-based; summary of the method: as §2
Mus musculus [13] = assay: Antidepressant activity in ICR mouse model of reserpine-induced depression assessed as reduction in fear at 4 to 16 mg/kg, sc for 6 days followed by reserpine injection 2 hrs after last compound dose and measured after 2 hrs; format: functional, organism-based; summary of the method: as §2
Mus musculus [14] = assay: Antidepressant activity in ICR mouse model of reserpine-induced depression assessed as reduction in eyelid closure at 4 to 16 mg/kg, sc for 6 days followed by reserpine injection 2 hrs after last compound dose and measured after 2 hrs; format: functional, organism-based; summary of the method: as §2
Mus musculus [15] = assay: Antidepressant activity in ICR mouse model of reserpine-induced depression assessed as immobility time at 5 mg/kg, ig by forced swim test (reference value: 136.84 +/- 46.69 secs); format: functional
Mus musculus [16] = assay: Antidepressant activity in ICR mouse model of reserpine-induced depression assessed as immobility time at 5 mg/kg, ig by tail suspension test (reference value: 132.38 +/- 44.51 secs); format: functional
[17] = Half life in Sprague-Dawley rat brain at 10 mg/kg, ig measured over 5 to 720 mins post dose by LC-MS/MS analysis
[18] = AUC (0 to infinity) in Sprague-Dawley rat brain at 10 mg/kg, ig measured over 5 to 720 mins post dose by LC-MS/MS analysis; conditions: in vivo
[19] = Bioavailability (0 to t) in Sprague-Dawley rat plasma at 10 mg/kg, ig measured over 1 to 300 mins post dose by LC-MS/MS analysis
[20] = Bioavailability (0 to infinity) in Sprague-Dawley rat plasma at 10 mg/kg, ig measured over 1 to 300 mins post dose by LC-MS/MS analysis
Cannabinoid receptor 1 = Cannabinoid receptor 1 (Homo sapiens, UniProt P21554); assay: Inhibition of CB1 receptor (unknown origin) expressed in Flpin-CHO cells at 10 uM incubated for 10 mins by Eu-cAMP tracer based cAMP accumulation assay relative to control
Chain of Cannabinoid receptor 1 (P21554 whole entry): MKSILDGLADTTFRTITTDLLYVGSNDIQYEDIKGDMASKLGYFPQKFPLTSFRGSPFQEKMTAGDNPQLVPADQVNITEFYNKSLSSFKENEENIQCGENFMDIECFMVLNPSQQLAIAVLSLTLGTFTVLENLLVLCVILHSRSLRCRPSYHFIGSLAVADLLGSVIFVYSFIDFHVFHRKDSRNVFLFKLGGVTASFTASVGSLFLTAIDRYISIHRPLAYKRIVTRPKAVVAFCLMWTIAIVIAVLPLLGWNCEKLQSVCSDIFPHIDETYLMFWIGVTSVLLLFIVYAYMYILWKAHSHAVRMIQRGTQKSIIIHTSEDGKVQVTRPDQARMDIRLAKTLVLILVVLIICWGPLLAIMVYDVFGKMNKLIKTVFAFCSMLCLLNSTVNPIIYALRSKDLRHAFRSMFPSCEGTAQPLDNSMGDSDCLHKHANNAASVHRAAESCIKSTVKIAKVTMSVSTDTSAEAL

Chain of Cannabinoid receptor 2 (P34972 whole entry): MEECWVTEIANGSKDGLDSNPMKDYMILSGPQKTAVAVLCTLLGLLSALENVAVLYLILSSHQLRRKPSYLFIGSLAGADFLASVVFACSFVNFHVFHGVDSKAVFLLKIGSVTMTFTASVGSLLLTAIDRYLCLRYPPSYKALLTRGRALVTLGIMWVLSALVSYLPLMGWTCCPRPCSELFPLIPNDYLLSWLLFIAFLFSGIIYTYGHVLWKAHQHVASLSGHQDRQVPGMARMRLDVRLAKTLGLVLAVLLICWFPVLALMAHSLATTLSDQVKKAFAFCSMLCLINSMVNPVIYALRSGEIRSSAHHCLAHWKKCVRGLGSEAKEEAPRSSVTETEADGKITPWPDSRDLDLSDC

inhibition [1]: Active
IC50 (Monoglyceride lipase): 14.7 nM
EC50 (Cannabinoid receptor 2): > 10000 nM
Ratio IC50 (Homo sapiens): 6780
remaining at 1 h, 100 µM [2]: 57.9%
remaining at 1 h, 100 µM [3]: 88.5%
half-life [5]: 1.1 h
Cmax [6]: 5480 ng/mL
AUC [7]: 17791.86 µg·min/L
half-life [8]: 4.96 h
bioavailability [9]: 12.2%
fraction unbound [10]: 0.229
half-life [17]: 2.44 h
AUC [18]: 3720.04 µg·min/L
bioavailability [19]: 12.2%
bioavailability [20]: 21.6%
inhibition (Cannabinoid receptor 1): 29.7%
Structure (SMILES): O=C(Nc1cccc(Cl)c1)C1CCN(C(=O)c2ccc3ccccc3c2)CC1
inhibition at 20 µM [4]: 8.6%
Activity (Mus musculus [11]): Active
Activity (Mus musculus [12]): Active
Activity (Mus musculus [13]): Active
Activity (Mus musculus [14]): Active
Time (Mus musculus [15]): 89.38 s
Time (Mus musculus [16]): 89.87 s
